Assay results as given in ChEMBL document CHEMBL1153925, “Synthesis, characterization and biological activity of ring-substituted 6-benzylamino-9-tetrahydropyran-2-yl and 9-tetrahydrofuran-2-ylpurine derivatives” (Bioorg Med Chem, 2009).

Tests used:
[1] = tested on: Amaranthus; assay: Cytokinin activity in cotyledons assessed as dark induction of betacyanin synthesis at 100 uM relative to 6-benzylaminopurine; assay type: functional
[2] = tested on: MCF7; assay: Cytotoxicity against human MCF7 cells after 72 hrs by Calcein AM assay; assay type: ADME, cell-based; details: MCF7, 72 h
[3] = tested on: BJ; assay: Cytotoxicity against human BJ cells after 72 hrs by MTT assay; assay type: ADME, cell-based
[4] = tested on: Nicotiana tabacum; assay: Cytokinin activity in tobacco callus assessed as stimulation of callus growth at 100 uM relative to 6-benzylaminopurine; assay type: functional
Summary of the method: (§1)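 Compounds dissolved in DMSO, diluted with water to 5 × 10^-2 M stock, then diluted in medium to 10^-8 to 10^-4 M. Final DMSO ≤0.2%; solvent control 0.2% DMSO. Readout was cytokinin-dependent tobacco callus growth. Activity is expressed relative to 10^-6 M BAP (=100%) at each compound's optimal concentration. Five replicates per concentration; whole test run at least twice.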

[5] = tested on: K562; assay: Cytotoxicity against human K562 cells after 72 hrs by Calcein AM assay; assay type: ADME, cell-based; details: K562, 72 h
[6] = tested on: Nicotiana tabacum; assay: Cytokinin activity in tobacco callus assessed as stimulation of callus growth at 10 uM relative to 6-benzylaminopurine; assay type: functional; summary of the method: as §1
[7] = tested on: Triticum aestivum; assay: Cytokinin activity in wheat leaf assessed as stimulation of retention of chlorophyll in excised leaves at 0.1 mM relative to 6-benzylaminopurine; assay type: functional
[8] = tested on: Nicotiana tabacum; assay: Cytokinin activity in tobacco callus assessed as stimulation of callus growth at 1 uM relative to 6-benzylaminopurine; assay type: functional

SMILES	Activity [1] [%]	IC50 [2] [µM]	IC50 [3] [µM]	Activity [4] [%]	IC50 [5] [µM]	Activity [6] [%]	Activity [7] [%]	Activity [8] [%]
Oc1cccc(CNc2ncnc3c2ncn3C2CCCCO2)c1O (stereo not drawn)	8	> 100	63.3	3.2	92			
Oc1cc(O)cc(CNc2ncnc3c2ncn3C2CCCCO2)c1 (stereo not drawn)	33	> 100	> 100		> 100	36	15	
COc1cc(CNc2ncnc3c2ncn3C2CCCCO2)cc(OC)c1OC (stereo not drawn)	19	> 100	> 100	17	> 100		7	
c1ccc(CNc2ncnc3c2ncn3C2CCCO2)cc1 (stereo not drawn)	109	> 100	> 100		> 100		107	95
Oc1ccc(CNc2ncnc3c2ncn3C2CCCO2)cc1 (stereo not drawn)	10	> 100	> 100		> 100	19	8	
COc1ccccc1CNc1ncnc2c1ncn2C1CCCO1 (stereo not drawn)	107	> 100	> 100		> 100	91	72	
COc1cccc(CNc2ncnc3c2ncn3C2CCCO2)c1 (stereo not drawn)	123	> 100	> 100		> 100		82	96
COc1ccc(CNc2ncnc3c2ncn3C2CCCO2)cc1 (stereo not drawn)	25	> 100	> 100		> 100		16	7
COc1ccc(CNc2ncnc3c2ncn3C2CCCO2)cc1OC (stereo not drawn)	5	> 100	> 100		> 100		7	3
COc1cc(CNc2ncnc3c2ncn3C2CCCCO2)ccc1O (stereo not drawn)	26	> 100	> 100	8.7	> 100		7	
COc1cc(OC)c(CNc2ncnc3c2ncn3C2CCCCO2)c(OC)c1 (stereo not drawn)	14	> 50	> 50	2	> 50		3	
COc1ccc(CNc2ncnc3c2ncn3C2CCCCO2)cc1OC (stereo not drawn)	8	> 100	> 100		> 100		8	
COc1ccc(CNc2ncnc3c2ncn3C2CCCCO2)c(OC)c1OC (stereo not drawn)	4	> 37.5	> 37.5		> 37.5		7	
Oc1ccccc1CNc1ncnc2c1ncn2C1CCCO1 (stereo not drawn)	41	> 100	> 100	58	> 100		25	
Oc1ccccc1CNc1ncnc2c1ncn2C1CCCCO1 (stereo not drawn)	46	> 100	> 100		> 100	37	31	
COc1ccc(CNc2ncnc3c2ncn3C2CCCCO2)cc1 (stereo not drawn)	18	> 100	> 100		> 100			10
COc1ccc(CNc2ncnc3c2ncn3C2CCCO2)c(OC)c1 (stereo not drawn)	14	> 100	> 100		> 100		18	3
